# Laboratory results as given in the RNAGym collection of RNA variant scans (doi:10.1126/science.aae0568).
# Variants at the floor of the assay were thinned out.
# B1: tRNA (parent)
# chain: GUUCCGUUGGCGUAAUGGUAACGCGUCUCCCUCCUAAGGAGAAGACUGCGGGUUCGAGUCCCGUACGGAACG
# Variants of: B1
# Experiment: yeast fitness relative to wild type (ratio to wild type); higher = fitter; tRNA-Arg(CCU), competitive growth, 37 C, YPD
# Method in brief: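 The tRNA-Arg(CCU) gene variants were made by chemical synthesis with a 3% per-site mutation rate at 69 sites and inserted at the native genomic locus of Saccharomyces cerevisiae. After pooling, the strains were competed in YPD at 37°C for 24 hours in six parallel replicates. Gene amplicons from the start population and each end population were read by 100-nucleotide paired-end sequencing, and Darwinian fitness relative to wild type was taken from genotype frequency changes. Genotypes needed ≥ 100 starting reads, and estimates < 0.5 were set to 0.5.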
row,Variant,yeast fitness
1,C11G C34U G44C G50C C66U,≤ 0.5
2,C11G C34U G44C G50C U53C,≤ 0.5
3,C11G C46A A65G,≤ 0.5
4,C11G C46A C49U U54C C60U,≤ 0.5
5,C11G C46A C61G A65G,≤ 0.5
6,C11G C46G C62A,≤ 0.5
7,C11G C46G G50C,0.694
8,C11G C46U A65U,0.561
9,C11G C46U C49A C55U,0.661
10,C11G C46U C62U,≤ 0.5
11,C11G C46U G51A,0.649
12,C11G C46U G51C C66G,≤ 0.5
13,C11G C49U A70G,0.573
14,C11G C49U C61A A70G,≤ 0.5
15,C11G C49U C66U,≤ 0.5
16,C11G C49U G58C,0.597
17,C11G C49U G58C C61A A65U,≤ 0.5
18,C11G C49U G63A,≤ 0.5
19,C11G C55A,0.756
20,C11G C55A G63A,0.553
21,C11G C55U,≤ 0.5
22,C11G C55U C61A,0.546
23,C11G C60G C61U,0.555
24,C11G C60U C62G A70G,≤ 0.5

row,Variant,yeast fitness
1,C11G C61A,0.546
2,C11G C61G,0.705
3,C11G C61G A69U,≤ 0.5
4,C11G C61G C62G,≤ 0.5
5,C11G C61U,0.656
6,C11G C62U,0.579
7,C11G C62U C66U,≤ 0.5
8,C11G C66G G68C,≤ 0.5
9,C11G C66U A69C,≤ 0.5
10,C11G G12A A21G G58A C62G,0.532
11,C11G G12A A42U,≤ 0.5
12,C11G G12A A45C C46G G52A,≤ 0.5
13,C11G G12A C22A A36C C61G A69C,≤ 0.5
14,C11G G12A C22U G39A U64A,≤ 0.5
15,C11G G12A C24A C30G C46U C66G,0.585
16,C11G G12A C27U A43G G67A,0.606
17,C11G G12A C30G C31G U32A C66U,≤ 0.5
18,C11G G12A C31G A69U,≤ 0.5
19,C11G G12A U19C,≤ 0.5
20,C11G G12C A20C C24G A37G C60G C61U,≤ 0.5
21,C11G G12C A20C C24G G39C C60A,≤ 0.5
22,C11G G12C A20G A43G A45C G67A,≤ 0.5
23,C11G G12C A21G U35A G51A,0.732
24,C11G G12C A43U G44A,0.612

row,Variant,yeast fitness
1,C11G G12C C33U C60U,≤ 0.5
2,C11G G12C C49U C60G,≤ 0.5
3,C11G G12C C60A C61A,≤ 0.5
4,C11G G12C U16G A21G C33G,≤ 0.5
5,C11G G17A A20U C33G G38C,≤ 0.5
6,C11G G17A C22U C27U A57C,≤ 0.5
7,C11G G17A C22U C27U C33G,≤ 0.5
8,C11G G17A C30G C61G,≤ 0.5
9,C11G G17A C30G U59G,≤ 0.5
10,C11G G17A C62G,≤ 0.5
11,C11G G17A U19C,≤ 0.5
12,C11G G17C A40G G44C U59C A70G,0.603
13,C11G G17C C29U G51A,0.625
14,C11G G17C C29U G51A C62U A69C,≤ 0.5
15,C11G G17C C34A A43C G56C C61A A65C,≤ 0.5
16,C11G G17C G63A,≤ 0.5
17,C11G G17U A21U A42U,≤ 0.5
18,C11G G18A A21C C49U,≤ 0.5
19,C11G G18A C24U,0.542
20,C11G G18A C29U A40G C62U,≤ 0.5
21,C11G G18A G44U A65C,≤ 0.5
22,C11G G18C,0.611
23,C11G G18C A20U C33G C34G G50C,0.632
24,C11G G18C A69U,≤ 0.5

row,Variant,yeast fitness
1,C11G G18C C49U,≤ 0.5
2,C11G G18U C22U C33U A43G,≤ 0.5
3,C11G G23A C31U C33G C34U A36G,≤ 0.5
4,C11G G23A C46A G68U,0.566
5,C11G G23A G38A G39C G50A G56C,0.613
6,C11G G23C A36G A37G A70G,0.55
7,C11G G23C A36U G44C,0.748
8,C11G G23C A36U G44C C62A,≤ 0.5
9,C11G G23C A37G C49U C61U,≤ 0.5
10,C11G G23C U35G G39C G50C C66A,≤ 0.5
11,C11G G25A C27U,0.687
12,C11G G25A C30U A37C C46U,0.568
13,C11G G25A U35C A36U,≤ 0.5
14,C11G G25C G48C G51C C66A,≤ 0.5
15,C11G G38A,0.63
16,C11G G38A C61G,≤ 0.5
17,C11G G38A C66U,≤ 0.5
18,C11G G38A G58A C60U,≤ 0.5
19,C11G G38C G58C U64A,≤ 0.5
20,C11G G39A A40C C60U G68U,≤ 0.5
21,C11G G39C G56C C61U,≤ 0.5
22,C11G G39C U47C,≤ 0.5
23,C11G G39C U47C G68C,≤ 0.5
24,C11G G41A,0.586

row,Variant,yeast fitness
1,C11G G41A A70G,≤ 0.5
2,C11G G41A G44C C66G,≤ 0.5
3,C11G G41A G67U G68C,0.569
4,C11G G41A U47A C49U U59C G67C A70U,≤ 0.5
5,C11G G41C A42C A43U,≤ 0.5
6,C11G G44C A57C,≤ 0.5
7,C11G G44C A57C C60U,0.518
8,C11G G48A A65U,0.525
9,C11G G48A G63A A65C,≤ 0.5
10,C11G G50A C61U,0.566
11,C11G G50A C66G,≤ 0.5
12,C11G G51C A65G,0.616
13,C11G G51U,0.601
14,C11G G52A A69C,≤ 0.5
15,C11G G52C G67C,≤ 0.5
16,C11G G56A C62U,≤ 0.5
17,C11G G56C G67U,≤ 0.5
18,C11G G58A A69U,0.571
19,C11G G58C,0.589
20,C11G G63A,0.605
21,C11G G63C,0.543
22,C11G G63C G67C,≤ 0.5
23,C11G G67C,0.581
24,C11G G67U A69C,0.528

row,Variant,yeast fitness
1,C11G G68A,0.64
2,C11G G68A A69G,≤ 0.5
3,C11G U13C A14G G17A G48C C62U C66G A70G,≤ 0.5
4,C11G U13C C27A U35A G48A U59C,≤ 0.5
5,C11G U13G A21G A65G,≤ 0.5
6,C11G U13G A65C,≤ 0.5
7,C11G U13G C30U A37G A40U A57U,≤ 0.5
8,C11G U13G C55G C66U,≤ 0.5
9,C11G U13G C60U,≤ 0.5
10,C11G U13G C61U,≤ 0.5
11,C11G U13G G56A A69C,≤ 0.5
12,C11G U13G G63A,≤ 0.5
13,C11G U16A,0.666
14,C11G U16A A20G C30A,≤ 0.5
15,C11G U16A A21G C24U,≤ 0.5
16,C11G U16A A21U G23C,0.665
17,C11G U16A A42G A57U,≤ 0.5
18,C11G U16A A65G,0.567
19,C11G U16A A70U,0.553
20,C11G U16A C22U G51C C60U G67A,≤ 0.5
21,C11G U16A C22U U28A C31A A42C A45U G51A U64A,≤ 0.5
22,C11G U16A C24U G50C C66U,≤ 0.5
23,C11G U16A C29U A69C,0.538
24,C11G U16A C29U C66A,≤ 0.5

row,Variant,yeast fitness
1,C11G U16A C30A,0.583
2,C11G U16A C30A A69C,≤ 0.5
3,C11G U16A C31A A42G,0.573
4,C11G U16A C49A,≤ 0.5
5,C11G U16A G48C A57U,≤ 0.5
6,C11G U16A G67A,0.536
7,C11G U16A U28C C29U G39A U59G U64A,≤ 0.5
8,C11G U16A U47C,0.655
9,C11G U16C C22U C55U G68U,≤ 0.5
10,C11G U16G C55A,≤ 0.5
11,C11G U16G G38C,0.577
12,C11G U19A A21G C27U G39C C60A,≤ 0.5
13,C11G U19A C22G U59A,≤ 0.5
14,C11G U19A G25A C49U,≤ 0.5
15,C11G U19C C34G C60A G67C,≤ 0.5
16,C11G U19C G58C,≤ 0.5
17,C11G U26A C27A C29G C46A G50A U59G,0.73
18,C11G U26A C31A G44C C62A,≤ 0.5
19,C11G U26A U35A,≤ 0.5
20,C11G U26C C31A A43U C61A,≤ 0.5
21,C11G U26C C49G,≤ 0.5
22,C11G U28A,≤ 0.5
23,C11G U28A A70U,≤ 0.5
